# Assays:
# [1] = target: T1, Cholinesterase (Homo sapiens, UniProt P06276); assay: Inhibition of human recombinant BuChE assessed as enzyme activity reversion at 100 uM by Ellman's assay
# [2] = target: Acetylcholinesterase (Homo sapiens, UniProt P22303); assay: Inhibition of human recombinant AChE […] by Ellman's assay
# [3] = target: T1, Cholinesterase; assay: Inhibition of human recombinant BuChE by Ellman's assay
# Method in brief: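 Ellman assay at 25 °C with 125 pM recombinant human enzyme: AChE with acetylthiocholine iodide, BuChE with butyrylthiocholine, substrate at 0.53 mM. Buffer was 0.1 M phosphate pH 7.4 with 15 mM NaCl, NaN3, BSA and DTNB. Inhibitor was preincubated with enzyme for at least 30 min. Rate read at 414 nm for 20 min against an inhibitor-free 100% control. Generally at least triplicate; IC50 by nonlinear regression.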
# [4] = organism: Homo sapiens; assay: Selectivity ratio of IC50 for human recombinant BuChE to IC50 for human recombinant AChE
# [5] = target: T1, Cholinesterase; assay: Inhibition of human recombinant BuChE assessed as enzyme activity reversion at 10 uM by Ellman's assay
# Acetylcholinesterase, sequence (P22303 whole entry): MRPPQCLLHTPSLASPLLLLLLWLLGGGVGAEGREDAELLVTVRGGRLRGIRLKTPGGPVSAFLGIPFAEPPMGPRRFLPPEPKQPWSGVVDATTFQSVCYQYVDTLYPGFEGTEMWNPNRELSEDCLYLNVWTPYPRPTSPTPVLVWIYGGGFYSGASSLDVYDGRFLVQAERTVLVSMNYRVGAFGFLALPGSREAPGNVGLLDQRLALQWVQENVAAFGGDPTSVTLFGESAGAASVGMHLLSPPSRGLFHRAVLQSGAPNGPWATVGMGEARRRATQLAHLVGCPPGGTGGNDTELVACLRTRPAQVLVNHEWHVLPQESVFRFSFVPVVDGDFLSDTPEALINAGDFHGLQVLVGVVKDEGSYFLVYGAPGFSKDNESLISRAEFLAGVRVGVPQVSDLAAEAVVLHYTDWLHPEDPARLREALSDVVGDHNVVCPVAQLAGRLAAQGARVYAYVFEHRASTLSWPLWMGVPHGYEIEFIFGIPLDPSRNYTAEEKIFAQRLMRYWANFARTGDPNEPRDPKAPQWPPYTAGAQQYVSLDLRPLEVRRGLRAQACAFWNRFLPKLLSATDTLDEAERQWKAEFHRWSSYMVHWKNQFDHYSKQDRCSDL
# T1 sequence (P06276 whole entry): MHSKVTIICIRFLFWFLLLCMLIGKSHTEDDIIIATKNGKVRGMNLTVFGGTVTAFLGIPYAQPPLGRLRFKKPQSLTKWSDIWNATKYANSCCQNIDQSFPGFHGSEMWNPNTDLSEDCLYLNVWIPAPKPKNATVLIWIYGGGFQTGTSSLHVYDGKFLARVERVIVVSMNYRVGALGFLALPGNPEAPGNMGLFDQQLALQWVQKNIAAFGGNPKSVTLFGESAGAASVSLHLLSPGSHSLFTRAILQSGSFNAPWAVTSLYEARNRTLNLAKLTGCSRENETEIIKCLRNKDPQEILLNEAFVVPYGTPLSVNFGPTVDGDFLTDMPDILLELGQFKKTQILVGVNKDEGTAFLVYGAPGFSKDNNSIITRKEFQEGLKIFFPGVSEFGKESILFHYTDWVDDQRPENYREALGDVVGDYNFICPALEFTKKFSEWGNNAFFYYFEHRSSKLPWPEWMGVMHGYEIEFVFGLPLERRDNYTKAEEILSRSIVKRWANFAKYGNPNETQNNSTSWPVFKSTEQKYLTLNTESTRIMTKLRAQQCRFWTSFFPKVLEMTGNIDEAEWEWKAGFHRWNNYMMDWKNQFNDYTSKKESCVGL
SMILES,IC50 [2] [µM],also measured
C#CCCCCCCN1CCc2cc(OC)c(OC)cc2C1c1ccc([N+](=O)[O-])cc1 (centres undefined),2.92,inhibition [1]: < 1%
C#CCCCCCCN1CCc2cc(OC)c(OC)cc2C1c1cccc([N+](=O)[O-])c1 (centres undefined),8.08,inhibition [1]: < 1%
CSc1n[nH]c2nc3c(c(N)c12)C1CC(C)=CC(C3)C1 (racemic),50,–
CC1=CC2Cc3nc4cc(Cl)ccc4c(Cl)c3C(C1)C2 (racemic),22.4,–
CCC1=CC2Cc3nc4cc(Cl)ccc4c(Cl)c3C(C1)C2 (racemic),19.2,–
CCC1=CC2Cc3nc4cc(OC)c(OC)cc4c(N)c3C(C1)C2 (racemic),5.1,–
CCC1=CC2Cc3nc4cc(Cl)ccc4c(NCCO)c3C(C1)C2 (racemic),0.00675,IC50 [3]: 3.64 µM; Ratio IC50 [4]: 540
CCCSc1nc2nc3c(c(N)c2s1)C1CC(C)=CC(C3)C1 (racemic),7.69,–
COc1cc2nc3c(c(N)c2cc1OC)C1CC(C)=CC(C3)C1 (racemic),11.7,–
CC1=CC2Cc3nc4oc(C)c(C)c4c(N)c3C(C1)C2 (racemic),4.78,–
CC1=CC2Cc3nc4oc(C5CC5)nc4c(N)c3C(C1)C2 (racemic),50,–
CC1=CC2Cc3nc4[nH]ncc4c(N)c3C(C1)C2 (racemic),50,–
CC1=CC2Cc3nc4cc(Cl)ccc4c(NCCN=[N+]=[N-])c3C(C1)C2 (racemic),0.00869,IC50 [3]: 2.35 µM; Ratio IC50 [4]: 270
CCC1=CC2Cc3nc4cc(Cl)ccc4c(NCCN=[N+]=[N-])c3C(C1)C2 (racemic),0.0137,IC50 [3]: 0.824 µM; Ratio IC50 [4]: 60
CC1=CC2Cc3nc4cc(Cl)ccc4c(O)c3C(C1)C2 (racemic),14.7,–
CC1=CC2Cc3nc4ncccc4c(N)c3C(C1)C2 (racemic),0.81,IC50 [3]: 0.342 µM; Ratio IC50 [4]: 0.4
CCC1=CC2Cc3nc4cnccc4c(N)c3C(C1)C2 (racemic),0.664,–
COc1cc2c(cc1OC)C(c1cccc([N+](=O)[O-])c1)N(CCCCCCc1cn(CCNc3c4c(nc5cc(Cl)ccc35)CC3C=C(C)CC4C3)nn1)CC2 (racemic),0.00395,Ratio IC50 [4]: > 10000; inhibition [5]: 6%
CC1=CC2Cc3nc4cc(Cl)ccc4c(NC(=O)CCl)c3C(C1)C2 (racemic),2.51,–
CC1=CC2Cc3nc4oc(C5CCC5)nc4c(N)c3C(C1)C2 (racemic),27.1,–
CCCSc1nc2nc3c(c(N)c2s1)C1CC(CC)=CC(C3)C1 (racemic),7.27,–
CC1=CC2Cc3nc4cc(Cl)ccc4c(NCCCl)c3C(C1)C2 (racemic),0.0433,–
CCC1=CC2Cc3nc4oc(C)c(C)c4c(N)c3C(C1)C2 (racemic),6.45,–
CC1=CC2Cc3nc4cc(Cl)ccc4c(NCCO)c3C(C1)C2 (racemic),0.00966,–
CCC1=CC2Cc3nc4oc(C5CC5)nc4c(N)c3C(C1)C2 (racemic),50,–
CCC1=CC2Cc3nc4ncccc4c(N)c3C(C1)C2 (racemic),0.855,–
CCC1=CC2Cc3nc4cc(Cl)ccc4c(N)c3[C@@H](C1)C2 [HUPRINE X],0.0011,–
